According to ChEMBL document CHEMBL1136923, “Highly potent, orally available anti-inflammatory broad-spectrum chemokine inhibitors” (J Med Chem, 2009):

Tests used:
THP-1 [1] = assay: Toxicity in human THP1 cells assessed as change in cell size at 10 nM by forward scatter flow cytometry relative to control; type: cell-based; settings: thp-1, 0.01 µM
Mus musculus [2] = assay: Antiinflammatory activity in po dosed mouse assessed as inhibition of LPS-induced TNFalpha upregulation measured 2 hrs after LPS challenge; type: functional
[3] = target: T1, C-C chemokine receptor type 1 (Homo sapiens) (UniProt P32246); assay: Antagonist activity at CCR1 in human THP1 cells assessed as inhibition of CCL3-induced chemotaxis at 1 nM after 2 hrs by microtiter format trans-well migration assay; type: functional, cell-based; settings: THP-1
T1 sequence (whole entry): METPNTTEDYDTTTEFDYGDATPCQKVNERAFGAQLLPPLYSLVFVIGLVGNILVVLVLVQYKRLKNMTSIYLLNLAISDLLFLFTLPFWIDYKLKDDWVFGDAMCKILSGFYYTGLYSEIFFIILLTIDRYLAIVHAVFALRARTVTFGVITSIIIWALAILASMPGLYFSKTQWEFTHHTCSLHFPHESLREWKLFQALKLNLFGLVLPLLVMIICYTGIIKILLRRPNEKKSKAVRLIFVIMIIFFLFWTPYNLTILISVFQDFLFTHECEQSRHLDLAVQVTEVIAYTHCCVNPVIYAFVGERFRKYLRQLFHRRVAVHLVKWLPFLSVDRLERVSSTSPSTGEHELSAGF
In short: (§1)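 Microtiter trans-well migration assay in Gey's balanced salt solution with 1 mg/mL endotoxin-free BSA, no fetal calf serum. Migration ran 2 h at 37 °C. Compounds dissolved in DMSO and added to both top and bottom compartments, final DMSO 1%.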

THP-1 [4] = assay: Endogenous chemoattractant activity at human THP1 cells assessed as cell migration at 0.01 nM after 2 hrs by microtiter format trans-well migration assay; type: functional
THP-1 [5] = assay: Endogenous chemoattractant activity at human THP1 cells assessed as cell migration at 0.001 nM after 2 hrs by microtiter format trans-well migration assay; type: functional
[6] = Antagonist activity at Interleukin-8 receptor in human PMNC assessed as inhibition of CXCL8-induced chemotaxis at 0.1 nM after 2 hrs by microtiter format trans-well migration assay; type: functional; in short: as §1
THP-1 [7] = assay: Toxicity in human THP1 cells assessed as change in cell size at 0.1 nM by forward scatter flow cytometry relative to control; type: cell-based; settings: thp-1, 0.0001 µM
[8] = target: C-C chemokine receptor type 2 (Homo sapiens) (UniProt P41597); assay: Antagonist activity at CCR2 in human THP1 cells assessed as inhibition of CCL2-induced chemotaxis at 0.1 nM after 2 hrs by microtiter format trans-well migration assay; type: functional, cell-based; settings: THP-1; in short: as §1
C-C chemokine receptor type 2 (Homo sapiens), sequence (P41597 whole entry, looked up): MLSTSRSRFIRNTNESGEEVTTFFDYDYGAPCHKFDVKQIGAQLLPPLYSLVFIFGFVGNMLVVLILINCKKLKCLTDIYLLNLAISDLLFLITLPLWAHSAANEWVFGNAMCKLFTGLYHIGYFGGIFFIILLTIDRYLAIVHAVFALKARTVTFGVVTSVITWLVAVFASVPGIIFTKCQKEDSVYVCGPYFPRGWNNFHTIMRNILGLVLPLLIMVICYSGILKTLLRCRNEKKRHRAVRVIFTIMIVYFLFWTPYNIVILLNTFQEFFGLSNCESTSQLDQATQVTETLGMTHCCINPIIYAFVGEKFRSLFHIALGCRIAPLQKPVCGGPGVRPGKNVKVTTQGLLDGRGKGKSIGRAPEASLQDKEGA

[9] = target: T2, C5a anaphylatoxin chemotactic receptor 1 (Homo sapiens) (UniProt P21730); assay: Antagonist activity at C5a receptor in human PMNC assessed as inhibition of C5a-induced chemotaxis at 1 nM after 2 hrs by microtiter format trans-well migration assay; type: functional; in short: as §1
T2 sequence (whole entry): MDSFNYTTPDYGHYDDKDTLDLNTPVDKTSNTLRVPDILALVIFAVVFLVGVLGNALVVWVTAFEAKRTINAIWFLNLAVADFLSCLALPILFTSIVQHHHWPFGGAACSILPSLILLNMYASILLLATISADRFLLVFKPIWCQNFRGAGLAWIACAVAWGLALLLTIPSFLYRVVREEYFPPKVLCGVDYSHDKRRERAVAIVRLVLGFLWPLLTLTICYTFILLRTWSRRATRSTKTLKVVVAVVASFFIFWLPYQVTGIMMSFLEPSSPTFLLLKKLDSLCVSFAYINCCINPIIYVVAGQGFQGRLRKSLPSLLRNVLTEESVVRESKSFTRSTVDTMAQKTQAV

[10] = target: T1, C-C chemokine receptor type 1 (Homo sapiens); assay: Antagonist activity at CCR1 in human THP1 cells assessed as inhibition of CCL3-induced chemotaxis at 0.01 nM after 2 hrs by microtiter format trans-well migration assay; type: functional, cell-based; settings: THP-1; in short: as §1
[11] = target: T2, C5a anaphylatoxin chemotactic receptor 1 (Homo sapiens); assay: Antagonist activity at C5a receptor in human PMNC assessed as inhibition of C5a-induced chemotaxis at 0.1 nM after 2 hrs by microtiter format trans-well migration assay; type: functional; in short: as §1
Mus musculus [12] = assay: Antiinflammatory activity in sc dosed mouse assessed as inhibition of LPS-induced TNFalpha upregulation measured 2 hrs after LPS challenge relative to control; type: functional
In short: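 Murine sublethal LPS endotoxemia screen. LPS is injected intraperitoneally and serum TNF-α is measured 2 h later as the end point. Compound is given subcutaneously or orally in a vehicle of 0.6% DMSO plus 1% carboxymethylcellulose (final concentrations) in sterile water. Values are % relative to control.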

[13] = Fractional bioavailability in Sprague-Dawley rat at 3 mg/kg, po administered as single dose; type: ADME, organism-based; settings: in vivo
In short: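 Male Sprague-Dawley rats, three per compound, receive a single oral dose by gavage in 1% carboxymethylcellulose in 0.9% saline, with food and water ad libitum. Plasma is sampled from 5 to 480 min and drug is quantified by positive-mode LC/MS/MS after acetonitrile/formic acid extraction. The lower limit of quantitation is about 2 ng/mL. Exposure is AUC(0→t) by the linear/log trapezoidal rule, and F is oral fractional bioavailability.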

[14] = target: C-C chemokine receptor type 5 (Homo sapiens) (UniProt P51681); assay: Antagonist activity at CCR5 in human THP1 cells assessed as inhibition of CCL5-induced chemotaxis at 0.01 nM after 2 hrs by microtiter format trans-well migration assay; type: functional, cell-based; settings: THP-1; in short: as §1
C-C chemokine receptor type 5 (Homo sapiens), sequence (P51681 whole entry, looked up): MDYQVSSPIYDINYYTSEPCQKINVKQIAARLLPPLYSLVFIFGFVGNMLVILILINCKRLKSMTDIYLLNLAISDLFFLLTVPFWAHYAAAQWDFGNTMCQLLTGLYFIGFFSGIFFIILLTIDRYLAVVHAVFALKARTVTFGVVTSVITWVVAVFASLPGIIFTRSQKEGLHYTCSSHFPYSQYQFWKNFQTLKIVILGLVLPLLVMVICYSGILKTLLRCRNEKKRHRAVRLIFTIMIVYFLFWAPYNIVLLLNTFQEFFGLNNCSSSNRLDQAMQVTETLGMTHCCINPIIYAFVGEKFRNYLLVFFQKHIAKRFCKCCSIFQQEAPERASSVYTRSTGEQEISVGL

THP-1 [15] = assay: Endogenous chemoattractant activity at human THP1 cells assessed as cell migration at 10 uM after 2 hrs by microtiter format trans-well migration assay; type: functional
Mus musculus [16] = assay: Antiinflammatory activity in mouse assessed as inhibition of LPS-induced TNFalpha upregulation at 0.0075 mg, po measured 2 hrs after LPS challenge; type: functional
In short: (§2)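 Murine sublethal endotoxemia: LPS given intraperitoneally, with serum TNF-α measured 2 h after the LPS injection as the end point. Compound was given subcutaneously or orally. Vehicle was 0.6% DMSO and 1% carboxymethylcellulose (final concentrations) in sterile water. Effect is reported as % relative to control.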

[17] = target: C-C chemokine receptor type 2 (Homo sapiens) (UniProt P41597); assay: Antagonist activity at CCR2 in human THP1 cells assessed as inhibition of CCL2-induced chemotaxis at 1 nM after 2 hrs by microtiter format trans-well migration assay; type: functional, cell-based; settings: THP-1; in short: as §1
[18] = target: C-C chemokine receptor type 2 (Homo sapiens) (UniProt P41597); assay: Antagonist activity at CCR2 in human THP1 cells assessed as inhibition of CCL2-induced chemotaxis at 100 nM after 2 hrs by microtiter format trans-well migration assay; type: functional, cell-based; settings: THP-1; in short: as §1
[19] = AUC (0 to t) in Sprague-Dawley rat at 1 mg/kg, iv administered as single dose; type: ADME, organism-based, Plasma; parameters: dose 1 mg/kg, route intravenous; settings: Sprague-Dawley, plasma
In short: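 Male Sprague-Dawley rats, three per compound per route, single dose. IV vehicle 5% DMSO in 0.9% saline; oral gavage vehicle 1% carboxymethylcellulose in 0.9% saline; fed ad libitum. Plasma taken 5–480 min post-dose, extracted with 0.1% formic acid in acetonitrile, quantified by LC/MS/MS (positive mode). AUC(0–t) by linear/log trapezoidal rule; IV curve back-extrapolated assuming initial volume 0.26 L/kg.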

[20] = target: T2, C5a anaphylatoxin chemotactic receptor 1 (Homo sapiens); assay: Antagonist activity at C5a receptor in human PMNC assessed as inhibition of C5a-induced chemotaxis at 100 nM after 2 hrs by microtiter format trans-well migration assay; type: functional; in short: as §1
Mus musculus [21] = assay: Antiinflammatory activity in mouse assessed as inhibition of LPS-induced TNFalpha upregulation at 0.025 ug, sc measured 2 hrs after LPS challenge; type: functional; in short: as §2

Structure (SMILES): CCCCCCCCCCC(C)(C)C(=O)N[C@H]1CCCCNC1=O
- fold change (FC) (THP-1 [1]): 1.04
- ED50 (Mus musculus [2]): 0.3 mg/kg
- inhibition [3]: 92.5%
- Activity (THP-1 [4]): 5337%
- Activity (THP-1 [5]): 4282%
- inhibition at 0.0001 µM [6]: 12.5%
- fold change (FC) (THP-1 [7]): 1.04
- inhibition [8]: 53.5%
- inhibition [9]: 17.5%
- inhibition [10]: 21%
- inhibition [11]: 26.5%
- inhibition (INH) (Mus musculus [12]): 70%
- bioavailability [13]: 16%
- inhibition [14]: 8.5%
- Activity (THP-1 [15]): 2540%
- inhibition (INH) (Mus musculus [16]): 12%
- inhibition [17]: 81%
- inhibition [18]: 93%
- AUC(0-t) [19]: 395 ng·h/mL
- inhibition [20]: 16%
- inhibition (INH) (Mus musculus [21]): 67%
